# An excerpt weighted towards active compounds, which were near 2% of everything screened.
# E-selectin induc: induces E-selectin expression in human endothelial cells; P16581; HUVEC E-selectin immunofluorescence imaging; normalized: neutral wells 0, TNF-alpha wells 100; activation, % at 7.58 µM; 0.37% of 260,000 active; AID 686992;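 active = mean E-selectin-positive cell signal at least 10% of the positive control, reached in at least 60% of replicates, without over 20% cell loss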
#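 material = human umbilical vein endothelial cells (HUVEC), E-selectin induction | quantity = 3,000 cells/well | medium = EGM-2 growth medium on 0.1% gelatin-coated wells | technique = immunofluorescence imaging | read-out basis = % PE-positive cells | control set = TNF-alpha positive control, DMSO neutral control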
# XiGFP reactiv: activators of X-chromosome reactivation in mouse fibroblasts; XiGFP mouse fibroblasts, % GFP-positive cells imaging, 3 d; cells co-treated with 5-aza-dC sensitizer; scaled so ellipticine positive control = 100%; activation, % at 7.58 µM; 0.055% of 360,000 active; AID 743238;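 active = mean normalized replicate activation at least 10% and every replicate at or above 10%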;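 note: 0% = median of on-plate neutral control wells and 100% = ellipticine 6 µM median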
#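 Assay system: SV40-immortalized XiGFP fibroblast cells, line 68-5-11; buffer or medium: DMEM plus 5-aza-dC sensitizer; compound: one concentration, pinned; timing: compounds 3 days, fix/stain 15 min at room temperature; benchmarks: positive control ellipticine, 6 µM final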
# S100A4 inh HTS: inhibitors of human S100A4 binding to myosin IIA peptide | inhibition, % at 10.7 µM | 0.14% of 360,000 active | S100A4/TAMRA-MyoIIA peptide fluorescence polarization | P26447;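 active = mean inhibition of at least 70% across replicates, with every replicate also reaching that level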
# Target sequence (P26447 whole entry, looked up): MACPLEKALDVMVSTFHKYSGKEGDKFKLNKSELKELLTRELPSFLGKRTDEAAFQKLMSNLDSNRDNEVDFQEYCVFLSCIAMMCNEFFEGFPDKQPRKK
#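 Compound dosing: one dose per compound; test system: human S100A4 monomer with TAMRA-labelled myosin IIA peptide; probe or stimulus: TAMRA-labelled myosin IIA heavy-chain peptide probe, 5 nM; medium: HEPES buffer with Ca2+, pH 7.2; schedule: 5 min incubation before reading; benchmarks: neutral control DMSO, positive control TFP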
# DENV2 CPE rescue: DENV2-induced cell death inhibition; DENV2-infected cells, cytopathic effect rescue, plate reader; 1.7% of 350,000 active; CPE inhibition, % at 9.99 µM; in the data active = CPE inhibition above about 20%, passing the limit was not always enough; tested in BHK-21 cells;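 note: 0% = median of neutral control wells and 100% = median of positive control wells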
# * hit, by the source's call; · = no result given; ! = not confirmed by another sample.
SMILES,E-selectin induc,XiGFP reactiv,S100A4 inh HTS,DENV2 CPE rescue
C[C@@H]1CN([C@H](C)CO)C(=O)c2cc(C3=CCCC3)cnc2O[C@@H]1CN(C)C(=O)Nc1ccccc1,59.3*,-0.6,0.1,34.3*
COc1ccc(S(=O)(=O)N(C)C[C@@H]2OCCCC[C@H](C)Oc3ccc(NC(=O)c4ccccc4)cc3C(=O)N([C@H](C)CO)C[C@@H]2C)cc1,-0.1,-0.2,-1.7,44.0*
O=C(c1ccc2c(c1)OCO2)N1CC2(C1)[C@H](c1ccccc1)[C@@H](CO)N2C(=O)C1CCC1,-0.3,0.1,-2.7,43.5*
Nc1ccc2cc3[nH]c4cc(N)ccc4c3nc2c1,1.5,62.8*,16.6,2.8
C[C@@H]1CN([C@@H](C)CO)C(=O)c2cc(NS(=O)(=O)c3ccccc3)ccc2O[C@@H](C)CCCCO[C@H]1CN(C)C(=O)Nc1ccc(C(F)(F)F)cc1,0.0,0.0,-11.0,6.6
Cc1ccc2oc(=O)c3cnn(CC(=O)N4CCc5ccccc5C4)c3c2c1,-0.1,0.1,-1.2,-0.9
COc1ccc(C2=CSC(/N=C/c3ccc(F)cc3)=NN2)cc1,·,·,-2.6,-3.3
O=S(=O)(NC1CCCCC1)c1cccs1,·,0.1,7.4,19.6
CCCNC(=O)N1[C@H](CO)[C@H](c2ccccc2-c2ccccc2)[C@@H]1C#N,0.0,0.3,38.2,108.7*
CNC[C@H]1OCCCC[C@@H](C)Oc2ccc(NC(=O)Cc3ccccc3)cc2C(=O)N([C@@H](C)CO)C[C@H]1C,-0.2,-0.1,8.5,-9.2
CCOC(=O)N1CCN(S(=O)(=O)N2CCCC(C(=O)NCc3ccc(C)cc3)C2)CC1 (stereo not drawn),-0.2,0.8,-1.6,-4.2
Cc1ccc(NC(=O)c2nccnc2C(=O)O)cc1C,0.0,0.0,-0.7,5.9
COc1ccc(CCNC(=O)CCCOc2cccc(C)c2C)cc1OC,-0.1,2.1,-4.7,-10.1
CCN1CCN(C(=O)c2cc3cc(Cl)ccc3[nH]2)CC1,0.3,0.2,-7.2,-1.9
COc1ccc(NC(=O)CCNS(=O)(=O)c2cccc3nsnc23)cc1,-0.4,0.0,-20.0,·
C[C@H]1CN([C@@H](C)CO)C(=O)c2cc(-c3cccnc3)cnc2O[C@H]1CN(C)C,0.0,-0.1,-5.1,73.0*
O=C(NC1CCCC1)c1cc(-c2ccccc2O)on1,46.6*,0.2,1.9,1.6
C[C@H](CO)N1C[C@H](C)[C@H](CN(C)Cc2ccc(C(F)(F)F)cc2)Oc2ccc(NC(=O)Nc3ccccc3)cc2CC1=O,-0.2,0.0,-1.1,25.3*
O=[N+]([O-])c1ccc(C[n+]2cccc(O)c2)cc1,-0.8,0.1,-8.4,66.8*
CSCCC(NC(=O)c1ccccc1Br)C(=O)Nc1ccc(C)cc1 (stereo not drawn),-0.1,0.0,-3.2,-6.2
COc1cc(/C=C/C(=O)Nc2nnc(CC(C)(C)C)s2)cc(OC)c1OC,-0.6,0.0,2.0,99.6*
CCOC(=O)C1CCN(c2ccc([N+](=O)[O-])cc2S(=O)(=O)N2CCOCC2)CC1,0.2,0.4,-7.5,1.9
C[C@@H]1CN([C@H](C)CO)C(=O)Cc2cc(NC(=O)NC3CCCCC3)ccc2O[C@H]1CN(C)CC1CCCCC1,0.5,-1.3,-4.0,24.9*
CCCc1ccc(C(=O)NNc2ccccc2F)cc1,55.0*,0.2,-3.0,-9.8
C[C@H](CO)N1C[C@H](C)[C@@H](CN(C)Cc2ccc3c(c2)OCO3)Oc2ccc(NC(=O)Cn3cnnn3)cc2C1=O,-9.2,-0.1,-14.6,14.1
SMILES,E-selectin induc,XiGFP reactiv,S100A4 inh HTS,DENV2 CPE rescue
O=C(NCCc1ccncc1)[C@@H]1[C@@H](CO)[C@@H]2Cn3c(ccc(-c4cccc(F)c4)c3=O)[C@H]1N2,0.3,-0.1,11.6,84.7*
C/C(=N/NC(=O)c1ccncc1)c1cc2ccc(O)cc2oc1=O,·,0.0,-15.4,-14.8
CCC(=O)N1CCN(c2ccc(NC(=O)c3ccccc3)cc2)CC1,4.8,0.0,2.9,7.6
Cc1nc(C(F)(F)F)ccc1C(=O)N1CCC1(C)C(=O)NCc1ccc(Cl)cc1 (stereo not drawn),-0.1,0.6,3.1,68.8*
OC[C@@H]1[C@@H](c2ccccc2)C2(CN(Cc3nccs3)C2)N1Cc1ccncc1,0.2,0.0,1.7,11.0
C=CC[C@H](CC(=O)NCCO)C(=O)NCCOC(=O)[C@@H](CC=C)Cc1ccc(F)cc1,0.1,0.0,0.1,46.9*
COCC(=O)Nc1ccc2c(c1)[C@@H]1C[C@@H](CC(=O)N(C)C)O[C@H](CO)[C@@H]1O2,-0.2,0.0,-5.7,18.1
CCN(CC(=O)Nc1c(F)cccc1F)C(=O)CNC(=O)COc1ccccc1,0.0,-0.2,-2.0,-4.3
Cc1cn([C@H]2C[C@H](O)[C@@H](CNCc3ccc(C#CCCO)cc3)O2)c(=O)[nH]c1=O,-0.3,0.2,1.9,-3.7
C[C@H]1CN([C@@H](C)CO)C(=O)c2cc(NC(=O)Cc3cn(C)c4ccccc34)ccc2O[C@H]1CN(C)C(=O)Nc1ccc2c(c1)OCO2,·,0.4,-2.8,28.4*
N#C[C@H]1[C@@H](c2ccccc2C2=CCCC2)[C@@H](CO)N1C(=O)c1cccc(F)c1,0.1,0.0,-38.0,70.8*
Cc1nc(C(F)(F)F)ccc1C(=O)N1CCC1(C)C(=O)NS(C)(=O)=O (stereo not drawn),·,0.2,0.2,-1.8
CCCNC(=O)N1CC2(CCN(CC3CC3)CC2)c2c([nH]c3cc(OC)ccc23)[C@@H]1CO,-0.3,0.4,4.4,24.4*
CCC(=O)c1ccc(OCC(=O)Nc2ccc3c(c2)OCCO3)cc1,0.1,0.0,-0.5,1.7
Cc1ccc(S(=O)(=O)Nc2ccc3c(c2)CC(=O)N([C@H](C)CO)C[C@@H](C)[C@@H](CN(C)C)O3)cc1,18.7,0.2,3.4,-7.1
O=C(c1cccnc1)N1C[C@H]2[C@@H](c3ccccc31)[C@@H](CO)N2CC1CCCC1,0.1,0.0,13.4,-11.7
CC(=O)N(C)C[C@@H]1Oc2cc(Br)ccc2S(=O)(=O)N([C@H](C)CO)C[C@@H]1C,-0.8,-0.1,0.6,36.2*!
CCOC(=O)N(C)C[C@H]1OCc2cnnn2CCCC(=O)N([C@H](C)CO)C[C@H]1C,-0.1,-0.1,-1.9,-6.2
CC(=O)N(C)C[C@H]1Oc2ncc(C#Cc3ccncc3)cc2C(=O)N([C@H](C)CO)C[C@H]1C,-0.1,0.1,8.1,19.9
Cc1cccc(NC(=O)c2cc3ccccc3nc2C)c1,4.9,0.2,-2.4,1.6
CCOC(=O)C1=C(C)N(C[C@@H]2CC[C@@H](Cc3ccc4cc(OC)ccc4c3)O2)C(=O)NC1c1ccccc1 (stereo partly drawn),-2.9,0.1,-2.7,48.7*
COc1ccc(-c2ccc3c(c2)[C@H]2[C@H](CCN2S(=O)(=O)c2ccc(OC)cc2)[C@H](CO)N3)cc1,1.6,0.0,·,54.4*

# High-throughput results deposited in PubChem by Broad Institute.
